This note sets out measurements from ChEMBL document CHEMBL1255258, “Aminoglycosides affect intracellular Salmonella enterica serovars typhimurium and virchow” (Antimicrob Agents Chemother, 2008).

For test [1], the system named is Salmonella typhimurium. Kind of test: Antibacterial activity against Salmonella enterica serovars Typhimurium ATCC 14028 at pH 7.0 by broth dilution method. The test is classed as functional. An outline of the steps:
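Broth dilution MIC in LB broth buffered with phosphate to pH 7. Overnight culture was diluted 1:100 to about 10^6 CFU ml−1 final, with antibiotic at 0 to 500 μg ml−1. A600 was read after 24 h at 37°C with shaking.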
A general note: Broth dilution looks for growth in wells or tubes with falling amounts of substance.

The test system of test [2] is Salmonella typhimurium. Kind of test: Reduction in light emission by Salmonella enterica serovars Typhimurium ATCC 14028 infected in mouse J774A.1 cells at 15 ug/ml after 30 mins. The test is classed as functional, organism-based. The note with it: Salmonella enterica subsp. enterica serovar Typhimurium. An outline of the steps: (§1)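 Salmonella carrying pChν1 infected J774 macrophages (100:1, polymyxin B wash). Cells were held in antibiotic-free RPMI for 10 min at 37°C. Homoserine lactone 500 ng ml−1 was added, and 20 min later aminoglycoside at 15, 50, 100 or 150 μg ml−1. Luminescence was read every 5 min to 40 or 60 min, as % of untreated wells. Triplicate wells, at least three experiments.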

Test [3] has as its system Salmonella typhimurium. Kind of test: Reduction in light emission by Salmonella enterica serovars Typhimurium ATCC 14028 infected in mouse J774A.1 cells at 50 ug/ml within 5 mins. Conditions: Salmonella enterica subsp. enterica serovar Typhimurium. The test is classed as functional, organism-based. An outline of the steps:
as §1

In test [4] the test system is Salmonella typhimurium. Kind of test: Reduction in light emission by Salmonella enterica serovars Typhimurium ATCC 14028 at > 30 ug/ml after 40 mins. The note with it: Salmonella enterica subsp. enterica serovar Typhimurium. The test is classed as functional, organism-based.
The subject of test [5] is Salmonella typhimurium. Kind of test: Antibacterial activity against Salmonella enterica serovars Typhimurium ATCC 14028 at pH 5.7 by broth dilution method. In kind it is functional. An outline of the steps: (§2)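 Broth dilution MIC. Overnight cultures were diluted 1:100 in LB broth buffered with phosphate to pH 7 or 5.7, giving a final inoculum of ~10^6 CFU ml−1. Antibiotic range was 0 to 500 μg ml−1. Absorbance at 600 nm was read after 24 h at 37°C with shaking; mean of three experiments.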

In test [6] the test system is Salmonella enterica subsp. enterica serovar Virchow. Kind of test: Reduction in light emission by Salmonella enterica serovars virchow isolate 101591 at < 50 ug/ml. The test is classed as functional.
In test [7] the test system is Salmonella typhimurium. Kind of test: Antibacterial activity against Salmonella enterica serovars Typhimurium ATCC 14028 infected in mouse J774A.1 macrophage assessed as log reduction in viable counts at 150 ug/ml after 1hr. In kind it is functional, organism-based. The note with it: Salmonella enterica subsp. enterica serovar Typhimurium. The essentials:
(§3)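 J774 macrophages were seeded overnight at 37°C in 5% CO2, then switched to antibiotic-free RPMI. They were infected at 100:1 with Salmonella grown in RPMI to OD600 about 1. Extracellular bacteria were removed with 5 μg ml−1 polymyxin B for 10 min. Aminoglycoside was given for 1 h. Cells were lysed in 1% Triton X-100 buffer, and 1:10 serial dilutions were plated on LB agar.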

Test [8] relates to Salmonella typhimurium. Kind of test: Reduction in light emission by Salmonella enterica serovars Typhimurium ATCC 14028 infected in mouse J774A.1 cells at 50 ug/ml after 40 mins. Conditions: Salmonella enterica subsp. enterica serovar Typhimurium. The test is classed as functional, organism-based. An outline of the steps:
as §1

The subject of test [9] is Salmonella enterica subsp. enterica serovar Virchow. As to the kind of experiment: (§4) Antibacterial activity against Salmonella enterica serovars virchow isolate 101591 at pH 5.7 by broth dilution method. In kind it is functional. An outline of the steps:
as §2

In test [10] the test system is Salmonella typhimurium. Kind of test: Reduction in light emission by Salmonella enterica serovars Typhimurium ATCC 14028 infected in mouse J774A.1 cells at 15 ug/ml after 40 mins. The note with it: Salmonella enterica subsp. enterica serovar Typhimurium. In kind it is functional, organism-based. Also noted: scale not given: the % may be the effect or the level left. The essentials:
as §1

Test [11] relates to Salmonella enterica subsp. enterica serovar Virchow. As to the kind of experiment: Reduction in light emission by Salmonella enterica serovars virchow isolate 101591 at >= 50 ug/ml after 40 mins. In kind it is functional.
Test [12] has the same test system. Kind of test: Antibacterial activity against Salmonella enterica serovars virchow isolate 101591 infected in mouse J774A.1 cells at 50 ug/ml after 1hr. In kind it is functional, cell-based. The essentials:
as §3

In test [13] the test system is Salmonella typhimurium. Kind of test: Antibacterial activity against Salmonella enterica serovars Typhimurium ATCC 14028 infected in mouse J774A.1 cells at 50 ug/ml after 1hr. The test is classed as functional, organism-based. The note with it: Salmonella enterica subsp. enterica serovar Typhimurium. The essentials:
as §3

Test [14] concerns Salmonella. Kind of test: Antibacterial activity against Salmonella infected in mouse Nramp1 deficient RAW 264.7 cells assessed as log reduction in viable count at 100 ug/ml. In kind it is functional, organism-based.
The test system of test [15] is Salmonella. As to the kind of experiment: Antibacterial activity against Salmonella infected in mouse RAW 264.7 cells expressing Nramp1 assessed as log reduction in viable count at 100 ug/ml. In kind it is functional, organism-based.
For test [16], the system named is Salmonella typhimurium. Kind of test: Reduction in light emission by Salmonella enterica serovars Typhimurium ATCC 14028 after 5 mins. In kind it is functional, organism-based. Conditions: Salmonella enterica subsp. enterica serovar Typhimurium.
The test system of test [17] is Salmonella enterica subsp. enterica serovar Virchow. Kind of test: (§5) Antibacterial activity against Salmonella enterica serovars virchow isolate 101591 at pH 7.0 by broth dilution method. In kind it is functional. The essentials: as §2
For test [18], the system named is Salmonella typhimurium. Kind of test: Antibacterial activity against Salmonella enterica serovars Typhimurium ATCC 14028 assessed as log reduction in viable counts at 150 ug/ml after 1hr. The test is classed as functional, organism-based. The note with it: Salmonella enterica subsp. enterica serovar Typhimurium.
For test [19], the system named is Salmonella enterica subsp. enterica serovar Virchow. As to the kind of experiment: Reduction in light emission by Salmonella enterica serovars virchow isolate 101591 after 5mins. The test is classed as functional.
Test [20] shares this test system. As to the kind of experiment: Antibacterial activity against Salmonella enterica serovars virchow isolate 101591 infected in mouse J774A.1 macrophage assessed as log reduction in viable counts at 150 ug/ml after 1hr. The test is classed as functional. The essentials: as §3
Test [21] deals with Salmonella typhimurium. As to the kind of experiment: Reduction in light emission by Salmonella enterica serovars Typhimurium ATCC 14028 at <= 30 ug/ml. The test is classed as functional, organism-based. The note with it: Salmonella enterica subsp. enterica serovar Typhimurium.
For test [22], the system named is Salmonella enterica subsp. enterica serovar Virchow. Kind of test: Antibacterial activity against Salmonella enterica serovars virchow isolate 101591 assessed as log reduction in viable counts at 150 ug/ml after 1hr. In kind it is functional.
In test [23] the test system is Salmonella typhimurium. As to the kind of experiment: Reduction in light emission by Salmonella enterica serovars Typhimurium ATCC 14028 infected in mouse Nramp deficient RAW 264.7 cells at 100 ug/ml. The note with it: Salmonella enterica subsp. enterica serovar Typhimurium. Also on record: scale not given: the % may be the effect or the level left. The test is classed as functional, organism-based. The essentials: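 RAW 264.7 macrophages, Nramp1+ (R37) or Nramp1-null (R21), were infected with serovar Typhimurium carrying pChν1. Homoserine lactone was 500 ng ml−1. Gentamicin 100 μg ml−1 was added 0.5 to 3 h after infection. Luminescence was read every 5 min, as a ratio to untreated control in the same cell line. Triplicate, at least three trials.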

The test system of test [24] is Salmonella typhimurium. As to the kind of experiment: Reduction in light emission by Salmonella enterica serovars Typhimurium ATCC 14028 infected in mouse J774A.1 cells at 50 ug/ml after 30 mins. The test is classed as functional, organism-based. The note with it: Salmonella enterica subsp. enterica serovar Typhimurium. An outline of the steps: as §1
Test [25] concerns Salmonella typhimurium. As to the kind of experiment: Antibacterial activity against Salmonella enterica serovars Typhimurium ATCC 14028 at pH 5.7 by bioluminescence assay. The test is classed as functional, organism-based, Salmonella enterica subsp. enterica serovar Typhimurium. The essentials: (§6)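 Overnight cultures carrying the pChν1 lux plasmid were diluted 1:100 in LB broth with 30 μg ml−1 chloramphenicol, adjusted to pH 7 or 5.7. Final titer was ~10^6 CFU ml−1, with antibiotic at 0 to 500 μg ml−1. After 1 h at 30°C, homoserine-lactone (100 ng ml−1) was added to induce light. EC50 was the concentration halving light emission at 60 min; mean of three experiments.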

The nature of test [26]: Antibacterial activity against Salmonella enterica serovars virchow isolate 101591 at pH 5.7 by bioluminescence assay. The test is classed as functional, Salmonella enterica subsp. enterica serovar Virchow. The essentials:
as §6

Test [27] can be described thus: Antibacterial activity against Salmonella enterica serovars virchow isolate 101591 at pH 7.0 by bioluminescence assay. The test is classed as functional, Salmonella enterica subsp. enterica serovar Virchow. An outline of the steps: as §6
The subject of test [28] is Salmonella typhimurium. As to the kind of experiment: Antibacterial activity against Salmonella enterica serovars Typhimurium ATCC 14028 at pH 7.0 by bioluminescence assay. The test is classed as functional, organism-based, Salmonella enterica subsp. enterica serovar Typhimurium. The essentials: as §6
A short description of test [29]: as §4. In kind it is functional, Salmonella enterica subsp. enterica serovar Virchow. The essentials:
as §2

The test system of test [30] is Salmonella enterica subsp. enterica serovar Virchow. As to the kind of experiment: Reduction in light emission by Salmonella enterica serovars virchow isolate 101591 infected in mouse J774A.1 cells after 5 mins. In kind it is functional, cell-based. The essentials: as §1
Test [31] in a line: as §5. The test is classed as functional, Salmonella enterica subsp. enterica serovar Virchow. The essentials:
as §2

[32] abbreviates: Salmonella enterica subsp. enterica serovar Typhimurium.
Setting [33] is: Salmonella enterica, ATCC 14028, read-out: EC50.

Converted amounts (≈) assume the structure as drawn. The source made the active and inactive calls.

Consider GENTAMICIN [listing 1 of 2 here], for which the MIC (as a rule, the smallest concentration in the dilution series that meets the test's criterion for growth inhibition) was 4 µg/mL against Salmonella typhimurium [1] (setting [32]), 125 µg/mL with Salmonella typhimurium [5] (setting [32]), 125 µg/mL in test [9] and 8 µg/mL in test [17]. For the same compound, the result (with Salmonella typhimurium [2]; in the test with Salmonella typhimurium [3]; in the test on Salmonella typhimurium [4]; in the test with Salmonella typhimurium [7]; in the test with Salmonella typhimurium [8]; in test [11]) was Active. In addition, the result (in [12]; in the test with Salmonella typhimurium [16]; with Salmonella typhimurium [18]; in test [19]; in test [20]; in [22]) was Active. In the test with Salmonella typhimurium [24], the outcome was Active. For the same compound, the result (in test [6]; in the test with Salmonella typhimurium [13]; with Salmonella typhimurium [21]) was inactive. Further, the Activity in the test with Salmonella typhimurium [10] is 20%; in the test on Salmonella typhimurium [23], 80%. Moreover, the FC with Salmonella [14] was determined as 1.6; in the test with Salmonella [15] it was 0.4.
For the compound GENTAMICIN [listing 2 of 2 here], the EC50 (usually the concentration that produces a half-maximal response) in the test on Salmonella typhimurium [25] was found to be 34 µg/mL; in test [26] it was 85 µg/mL; in test [27], 2 µg/mL; in the test on Salmonella typhimurium [28], 1 µg/mL.
With `NC[C@H]1O[C@H](O[C@H]2[C@H](O)[C@@H](O[C@H]3O[C@H](CO)[C@@H](O)[C@H](N)[C@H]3O)[C@H](N)C[C@@H]2N)[C@H](N)C[C@@H]1O` [TOBRAMYCIN], the MIC with Salmonella typhimurium [1] was 4 µg/mL (≈ 8.56 µM); in the test on Salmonella typhimurium [5], 125 µg/mL (≈ 267 µM); in test [29], 250 µg/mL (≈ 535 µM); in test [31], 8 µg/mL (≈ 17.1 µM). Further, the EC50 is 19 µg/mL (≈ 40.6 µM) in the test on Salmonella typhimurium [25] (setting [33]), 75 µg/mL (≈ 160 µM) in [26], 2.5 µg/mL (≈ 5.35 µM) in test [27] and 1 µg/mL (≈ 2.14 µM) in the test with Salmonella typhimurium [28] (setting [33]). Moreover, the result (with Salmonella typhimurium [7]; in [12]; in test [30]; in the test on Salmonella typhimurium [18]; in test [20]; in test [22]) was Active. The outcome with Salmonella typhimurium [13] was inactive.
For the compound `NC[C@H]1O[C@H](O[C@H]2[C@H](O)[C@@H](O[C@H]3O[C@H](CO)[C@@H](O)[C@H](N)[C@H]3O)[C@H](N)C[C@@H]2N)[C@H](O)[C@@H](O)[C@@H]1O` [KANAMYCIN], the MIC with Salmonella typhimurium [1] was determined as 8 µg/mL (≈ 16.5 µM); in the test with Salmonella typhimurium [5], 250 µg/mL (≈ 516 µM); in [29] it was 250 µg/mL (≈ 516 µM); in [31] it was 16 µg/mL (≈ 33 µM). Moreover, the EC50 is 29 µg/mL (≈ 59.9 µM) in the test on Salmonella typhimurium [25] (setting [33]), 130 µg/mL (≈ 268 µM) in test [26], 6.5 µg/mL (≈ 13.4 µM) in test [27] and 3.5 µg/mL (≈ 7.22 µM) with Salmonella typhimurium [28] (setting [33]). Moreover, the result (in the test on Salmonella typhimurium [7]; in test [12]; in test [30]; in the test with Salmonella typhimurium [18]; in test [20]; in test [22]) was Active. Moreover, the result in the test with Salmonella typhimurium [13] was inactive.
